Assay results published in ChEMBL document CHEMBL1764975, “A new DNA gyrase inhibitor subclass of the cyclothialidine family based on a bicyclic dilactam-lactone scaffold. Synthesis and antibacterial properties” (J Med Chem, 2011).
Converted amounts (≈) assume the structure as drawn.

What was measured:
Staphylococcus aureus [1] = test: Antimicrobial activity against multidrug-resistant Staphylococcus aureus after 18 hrs by agar dilution method; type: functional
Outline: (§1)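 Agar dilution on Mueller-Hinton agar, inoculum 10⁴ CFU/spot, against panels of multiresistant clinical strains (S. aureus 11, E. faecalis 16, E. faecium 23). MIC_50/90 in μg/mL taken as the minimum concentration inhibiting at least 50% or 90% of the strains tested.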

Enterococcus faecalis [2] = test: Antimicrobial activity against multidrug-resistant Enterococcus faecalis after 18 hrs by agar dilution method; type: functional; outline: as §1
Moraxella catarrhalis = test: Antimicrobial activity against multidrug-resistant Moraxella catarrhalis after 18 hrs by agar dilution method; type: functional
Outline: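 Agar dilution on Mueller-Hinton agar supplemented with sheep blood (5% v/v), inoculum 10⁵ CFU/spot, against 20 multiresistant M. catarrhalis strains. MIC_50/90 in μg/mL taken as the minimum concentration inhibiting at least 50% or 90% of the strains.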

Haemophilus influenzae = test: Antimicrobial activity against multidrug-resistant Haemophilus influenzae after 18 hrs by agar dilution method; type: functional
Outline: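 Agar dilution on Haemophilus test medium, inoculum 10⁵ CFU/spot, against 21 multiresistant H. influenzae strains. MIC_50/90 in μg/mL taken as the minimum concentration inhibiting at least 50% or 90% of the strains.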

Escherichia coli [3] = test: Inhibition of Escherichia coli DNA gyrase A2B2 complex after 30 mins by supercoiling assay
Enterococcus faecium = test: Antimicrobial activity against multidrug-resistant Enterococcus faecium after 18 hrs by agar dilution method; type: functional; outline: as §1
Streptococcus pneumoniae = test: Antimicrobial activity against multidrug-resistant Streptococcus pneumoniae after 18 hrs by agar dilution method; type: functional
Outline: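 Agar dilution on IsoSensitest agar supplemented with sheep blood (5% v/v), inoculum 10⁴ CFU/spot, against 21 multiresistant S. pneumoniae strains. MIC_50/90 in μg/mL taken as the minimum concentration inhibiting at least 50% or 90% of the strains.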

Staphylococcus aureus [4] = test: Antimicrobial activity against Staphylococcus aureus Smith infected in iv dosed septicaemia Swiss albino mouse model after 4 days; type: functional; details: 96 h
Outline: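 Septicaemia model in mice infected with S. aureus Smith, compound given iv. In experiments with 0-1 survivors among 5-10 control mice, ED₅₀ (mg/kg) taken as lowest dose giving 3-5 survivors out of 5 infected mice.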

Staphylococcus aureus [5] = test: (§2) Antimicrobial activity against Staphylococcus aureus Smith after 18 hrs by agar dilution method; type: functional
Outline: (§3)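 Agar dilution on Mueller-Hinton medium, inoculum 10⁴ CFU/spot; MIC is the minimum inhibitory concentration against the named strain.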

Escherichia coli [6] = test: Antimicrobial activity against Escherichia coli 25922 after 18 hrs by agar dilution method; type: functional; details: Escherichia coli, 25922, 18 h; outline: as §3
Staphylococcus aureus [7] = test: Antimicrobial activity against Staphylococcus aureus ATCC 25923 after 18 hrs by agar dilution method; type: functional; details: ATCC 25923, 18 h; outline: as §3
Enterococcus faecalis [8] = test: Antimicrobial activity against Enterococcus faecalis 6 after 18 hrs by agar dilution method; details: Enterococcus faecalis, 6, 18 h
[9] = Octanol-water partition coefficient, log D of the compound at pH 7.4 by shake-flask method; type: physicochemical
Outline: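 Octanol/water partition measured by shake-flask at pH 7.4.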

Staphylococcus aureus [10] = test: Plasma shift, ratio of MIC for Staphylococcus aureus Smith in presence of mouse plasma to MIC for Staphylococcus aureus Smith in absence of mouse plasma; type: functional
Outline: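 Agar dilution MICs against S. aureus Smith were run on BHI agar mixed 1:1 with mouse plasma and on plain BHI agar. The plasma shift is the MIC with plasma divided by the MIC on BHI agar alone.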

Streptococcus pyogenes = test: Antimicrobial activity against Streptococcus pyogenes b15 after 18 hrs by agar dilution method; type: functional; details: b15, 18 h; outline: as §3
[11] = tested on: Staphylococcus epidermidis; test: Antimicrobial activity against Staphylococcus epidermidis 16/2 after 18 hrs by agar dilution method; type: functional; details: 16/2, 18 h; outline: as §3
[12] = tested on: Stenotrophomonas maltophilia; test: Antimicrobial activity against Xanthomonas maltophilia IAC 739 after 18 hrs by agar dilution method; type: functional; details: IAC 739, 18 h; outline: as §3
Staphylococcus aureus [13] = test: as §2; type: functional; outline: as §3; remark: listed apart in the source

Row | SMILES | MIC50 (Staphylococcus aureus [1]) [µg/mL] | MIC90 (Staphylococcus aureus [1]) [µg/mL] | MIC50 (Moraxella catarrhalis) [µg/mL] | MIC90 (Moraxella catarrhalis) [µg/mL] | MIC50 (Haemophilus influenzae) [µg/mL] | MIC90 (Haemophilus influenzae) [µg/mL] | MNEC (Escherichia coli [3]) [µg/mL] | MIC50 (Streptococcus pneumoniae) [µg/mL] | MIC90 (Streptococcus pneumoniae) [µg/mL] | ED50 (Staphylococcus aureus [4]) [mg/kg] | MIC (Staphylococcus aureus [5]) [µg/mL] | MIC (Escherichia coli [6]) [µg/mL] | MIC (Staphylococcus aureus [7]) [µg/mL] | MIC (Enterococcus faecalis [8]) [µg/mL] | logD [9] | Ratio (Staphylococcus aureus [10]) | MIC (Streptococcus pyogenes) [µg/mL] | MIC [11] [µg/mL] | MIC [12] [µg/mL] | MIC (Staphylococcus aureus [13]) [µg/mL] | other results
1 | COc1cc(O)c2c(c1C)C(=O)O[C@H](CO)CCC/C(S)=N/[C@H](c1nc(C)no1)CSC2 | 1 (≈ 2.08 µM) | 1 (≈ 2.08 µM) | 2 (≈ 4.15 µM) | 2 (≈ 4.15 µM) | 8 (≈ 16.6 µM) | 8 (≈ 16.6 µM) | 0.005 | 2 (≈ 4.15 µM) | 4 (≈ 8.31 µM) | 12.5 | 0.5 (≈ 1.04 µM) | – | – | – | – | – | – | – | – | – | MIC50 (Enterococcus faecalis [2]): 1 µg/mL (≈ 2.08 µM); MIC90 (Enterococcus faecalis [2]): 1 µg/mL (≈ 2.08 µM); MIC50 (Enterococcus faecium): 1 µg/mL (≈ 2.08 µM); MIC90 (Enterococcus faecium): 2 µg/mL (≈ 4.15 µM)
2 | COc1cc(O)c2c(c1Br)C(=O)OCCCCC(=O)N[C@H](c1nc(C)no1)CSC2 | – | – | – | – | – | – | 0.005 | – | – | 25 | 0.12 (≈ 0.24 µM) | 64 (≈ 128 µM) | < 0.12 | 0.12 (≈ 0.24 µM) | 2.18 | 4 | < 0.12 | < 0.12 | 2 (≈ 4 µM) | < 0.12 | –
3 | CC(=O)NC[C@H]1CN(c2ccc(N3CCOCC3)c(F)c2)C(=O)O1 [LINEZOLID] | 1 (≈ 2.96 µM) | 2 (≈ 5.93 µM) | 8 (≈ 23.7 µM) | 16 (≈ 47.4 µM) | 8 (≈ 23.7 µM) | 16 (≈ 47.4 µM) | – | 1 (≈ 2.96 µM) | 2 (≈ 5.93 µM) | – | – | – | – | – | – | – | – | – | – | – | MIC50 (Enterococcus faecalis [2]): 2 µg/mL (≈ 5.93 µM); MIC90 (Enterococcus faecalis [2]): 2 µg/mL (≈ 5.93 µM); MIC50 (Enterococcus faecium): 1 µg/mL (≈ 2.96 µM); MIC90 (Enterococcus faecium): 2 µg/mL (≈ 5.93 µM)
4 | COc1cc(O)c2c(c1Br)C(=O)OCC(=O)NCC(=O)N[C@H](c1nc(C)no1)CSC2 | 4 (≈ 7.76 µM) | 4 (≈ 7.76 µM) | 1 (≈ 1.94 µM) | 2 (≈ 3.88 µM) | 1 (≈ 1.94 µM) | 4 (≈ 7.76 µM) | 0.02 | 0.5 (≈ 0.97 µM) | 2 (≈ 3.88 µM) | 3 | 1 (≈ 1.94 µM) | > 64 | 4 (≈ 7.76 µM) | 0.5 (≈ 0.97 µM) | 1.4 | 2 | < 0.12 | < 0.12 | > 64 | 1 (≈ 1.94 µM) | MIC50 (Enterococcus faecalis [2]): 0.25 µg/mL (≈ 0.485 µM); MIC90 (Enterococcus faecalis [2]): 0.5 µg/mL (≈ 0.97 µM); MIC50 (Enterococcus faecium): 0.5 µg/mL (≈ 0.97 µM); MIC90 (Enterococcus faecium): 0.5 µg/mL (≈ 0.97 µM)
5 | COc1cc(O)c2c(c1Br)C(=O)OCCCCC(=S)N[C@H](c1nc(C)no1)CSC2 | – | – | – | – | – | – | 0.005 | – | – | > 25 | 0.12 (≈ 0.232 µM) | > 64 | < 0.12 | 0.12 (≈ 0.232 µM) | 3.23 | 8 | 0.12 (≈ 0.232 µM) | < 0.12 | 1 (≈ 1.94 µM) | < 0.12 | –
6 | COc1cc(O)c2c(c1C)C(=O)OCCCCC(=O)N[C@H](c1nc(C)no1)CSC2 | – | – | – | – | – | – | 0.01 | – | – | > 25 | 0.25 (≈ 0.574 µM) | > 64 | 0.5 (≈ 1.15 µM) | 0.5 (≈ 1.15 µM) | 1.99 | 2 | 1 (≈ 2.3 µM) | 0.12 (≈ 0.276 µM) | 4 (≈ 9.18 µM) | 0.25 (≈ 0.574 µM) | –
7 | CC1(C)S[C@@H]2[C@H](NC(=O)Cc3ccccc3)C(=O)N2[C@H]1C(=O)O [PENICILLIN G] | – | – | 8 (≈ 23.9 µM) | 32 (≈ 95.7 µM) | 32 (≈ 95.7 µM) | > 32 | – | 2 (≈ 5.98 µM) | 8 (≈ 23.9 µM) | – | – | – | – | – | – | – | – | – | – | – | –
8 | COc1cc(O)c2c(c1C)C(=O)OCCCCC(=S)N[C@H](c1nc(CN)no1)CSC2.Cl | – | – | – | – | – | – | 0.002 | – | – | 8.5 | 0.25 | 64 | 0.5 | 0.5 | 1.85 | 4 | 0.5 | < 0.12 | 4 | 0.25 | –
9 | COc1cc(O)c2c(c1C)C(=O)OCCCCC(=S)N[C@H](c1nc(C)no1)CSC2 | 1 (≈ 2.21 µM) | 1 (≈ 2.21 µM) | 2 (≈ 4.43 µM) | 2 (≈ 4.43 µM) | 8 (≈ 17.7 µM) | 16 (≈ 35.4 µM) | 0.004 | 1 (≈ 2.21 µM) | 2 (≈ 4.43 µM) | > 25 | 0.06 (≈ 0.133 µM) | > 64 | 0.12 (≈ 0.266 µM) | 0.25 (≈ 0.554 µM) | 3.09 | 8 | 0.25 (≈ 0.554 µM) | 0.01 (≈ 0.0221 µM) | 0.5 (≈ 1.11 µM) | 0.06 (≈ 0.133 µM) | MIC50 (Enterococcus faecalis [2]): 4 µg/mL (≈ 8.86 µM); MIC90 (Enterococcus faecalis [2]): 4 µg/mL (≈ 8.86 µM); MIC50 (Enterococcus faecium): 8 µg/mL (≈ 17.7 µM); MIC90 (Enterococcus faecium): 8 µg/mL (≈ 17.7 µM)
